Laboratory results taken from ChEMBL document CHEMBL4393701, “Appendix A. dithioloquinolinethiones as new potential multitargeted antibacterial and antifungal agents: Synthesis, biological evaluation and molecular docking studies” (2019).
Converted amounts (≈) assume the structure as drawn.

What was measured:
Bacillus cereus [1] = assay: Antibacterial activity against Bacillus cereus clinical isolate after 24 hrs by iodonitrotetrazolium chloride dye based microdilution assay; format: functional
How it was run: (§1)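 Fresh overnight cultures adjusted spectrophotometrically to 1×10^5 CFU/mL, giving 1.0×10^4 CFU per well in tryptic soy broth. Compounds were dissolved in 5% DMSO and tested at 0.001-1.0 mg/ml by serial dilution; 5% DMSO was the negative control. After 24 h at 37 °C, 0.2 mg/mL INT solution was added for 30 min at 37 °C and OD read at 655 nm. MIC is the lowest concentration giving significant growth inhibition versus the positive control. Duplicates, repeated three times.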

Bacillus cereus [2] = assay: Bactericidal activity against Bacillus cereus clinical isolate incubated for 24 hrs followed by re-plating on tryptic soy broth; format: functional
How it was run: (§2)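 Bacteria were grown in tryptic soy broth, 1.0×10^4 CFU per well, with compounds in 5% DMSO at 0.001-1.0 mg/ml for 24 h at 37 °C. Then 10 µL was subcultured into fresh TSB. MBC is the lowest concentration showing no growth after subculture, taken as 99.5% kill of the original inoculum. Duplicates, repeated three times.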

Micrococcus flavus [3] = assay: Antibacterial activity against Micrococcus flavus ATCC 10240 after 24 hrs by iodonitrotetrazolium chloride dye based microdilution method; format: functional; details: ATCC 10240, 24 h; how it was run: as §1
Micrococcus flavus [4] = assay: Bactericidal activity against Micrococcus flavus ATCC 10240 incubated for 24 hrs followed by re-plating on tryptic soy broth; format: functional; details: ATCC 10240, 24 h; how it was run: as §2
Staphylococcus aureus [5] = assay: Antibacterial activity against Staphylococcus aureus ATCC 6538 after 24 hrs by iodonitrotetrazolium chloride dye based microdilution method; format: functional; details: ATCC 6538, 24 h; how it was run: as §1
Staphylococcus aureus [6] = assay: Bactericidal activity against Staphylococcus aureus ATCC 6538 incubated for 24 hrs followed by re-plating on tryptic soy broth; format: functional; details: ATCC 6538, 24 h; how it was run: as §2
Listeria monocytogenes [7] = assay: Antibacterial activity against Listeria monocytogenes NCTC 7973 after 24 hrs by iodonitrotetrazolium chloride dye based microdilution method; format: functional; details: NCTC 7973, 24 h; how it was run: as §1
Listeria monocytogenes [8] = assay: Bactericidal activity against Listeria monocytogenes NCTC 7973 incubated for 24 hrs followed by re-plating on tryptic soy broth; format: functional; details: NCTC 7973, 24 h; how it was run: as §2
Enterobacter cloacae [9] = assay: Antibacterial activity against Enterobacter cloacae clinical isolate after 24 hrs by iodonitrotetrazolium chloride dye based microdilution method; format: functional; how it was run: as §1
Enterobacter cloacae [10] = assay: Bactericidal activity against Enterobacter cloacae incubated for 24 hrs followed by re-plating on tryptic soy broth; format: functional; how it was run: as §2
Pseudomonas aeruginosa [11] = assay: Antibacterial activity against Pseudomonas aeruginosa ATCC 27853 after 24 hrs by iodonitrotetrazolium chloride dye based microdilution method; format: functional; details: ATCC 27853, 24 h; how it was run: as §1
Pseudomonas aeruginosa [12] = assay: Bactericidal activity against Pseudomonas aeruginosa ATCC 27853 incubated for 24 hrs followed by re-plating on tryptic soy broth; format: functional; details: ATCC 27853, 24 h; how it was run: as §2
Salmonella typhimurium [13] = assay: Antibacterial activity against Salmonella typhimurium ATCC 13311 after 24 hrs by iodonitrotetrazolium chloride dye based microdilution method; format: functional, Salmonella enterica subsp. enterica serovar Typhimurium; details: Salmonella enterica, ATCC 13311, 24 h; how it was run: as §1
Salmonella typhimurium [14] = assay: Bactericidal activity against Salmonella typhimurium ATCC 13311 incubated for 24 hrs followed by re-plating on tryptic soy broth; format: functional, Salmonella enterica subsp. enterica serovar Typhimurium; details: Salmonella enterica, ATCC 13311, 24 h; how it was run: as §2
Escherichia coli [15] = assay: Antibacterial activity against Escherichia coli ATCC 35210 after 24 hrs by iodonitrotetrazolium chloride dye based microdilution method; format: functional; details: ATCC 35210, 24 h; how it was run: as §1
Escherichia coli [16] = assay: Bactericidal activity against Escherichia coli ATCC 35210 incubated for 24 hrs followed by re-plating on tryptic soy broth; format: functional; details: ATCC 35210, 24 h; how it was run: as §2
Aspergillus fumigatus [17] = assay: Antifungal activity against Aspergillus fumigatus ATCC 1022 after 72 hrs by microdilution technique; format: functional; details: ATCC 1022, 72 h
How it was run: (§3)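 Spores were washed off malt agar with 0.85% saline containing 0.1% Tween 80 and adjusted to about 1.0×10^5 per well. Compounds in 5% DMSO were serially diluted (0.001-1.0 mg/ml) in malt broth with inoculum. Plates were shaken at 160 rpm for 72 h at 28 °C. MIC is the lowest concentration without visible growth under a binocular microscope. Three independent experiments in duplicate.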

Aspergillus fumigatus [18] = assay: Fungicidal activity against Aspergillus fumigatus ATCC 1022 incubated for 72 hrs followed by sub-culturing on broth malt medium and measured after 72 hrs; format: functional; details: ATCC 1022, 72 h
How it was run: (§4)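 After 72 h exposure in malt broth, 2 µL from test wells was subcultured into wells holding 100 µL broth and incubated a further 72 h at 28 °C. MFC is the lowest concentration with no visible growth, taken as 99.5% kill of the original inoculum. Three independent experiments in duplicate.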

Aspergillus versicolor [19] = assay: Antifungal activity against Aspergillus versicolor ATCC 11730 after 72 hrs by microdilution method; format: functional; details: ATCC 11730, 72 h; how it was run: as §3
Aspergillus versicolor [20] = assay: Fungicidal activity against Aspergillus versicolor ATCC 11730 incubated for 72 hrs followed by sub-culturing on broth malt medium and measured after 72 hrs; format: functional; details: ATCC 11730, 72 h; how it was run: as §4
Aspergillus ochraceus [21] = assay: Antifungal activity against Aspergillus ochraceus ATCC 12066 after 72 hrs by microdilution technique; format: functional; details: ATCC 12066, 72 h; how it was run: as §3
Aspergillus ochraceus [22] = assay: Fungicidal activity against Aspergillus ochraceus ATCC 12066 incubated for 72 hrs followed by sub-culturing on broth malt medium and measured after 72 hrs; format: functional; details: ATCC 12066, 72 h; how it was run: as §4
Aspergillus niger [23] = assay: Antifungal activity against Aspergillus niger ATCC 6275 after 72 hrs by microdilution technique; format: functional; details: ATCC 6275, 72 h; how it was run: as §3
Aspergillus niger [24] = assay: Fungicidal activity against Aspergillus niger ATCC 6275 incubated for 72 hrs followed by sub-culturing on broth malt medium and measured after 72 hrs; format: functional; details: ATCC 6275, 72 h; how it was run: as §4
Trichoderma viride [25] = assay: Antifungal activity against Trichoderma viride IAM 5061 after 72 hrs by microdilution technique; format: functional; details: IAM 5061, 72 h; how it was run: as §3
Trichoderma viride [26] = assay: Fungicidal activity against Trichoderma viride IAM 5061 incubated for 72 hrs followed by sub-culturing on broth malt medium and measured after 72 hrs; format: functional; details: IAM 5061, 72 h; how it was run: as §4
Penicillium ochrochloron [27] = assay: Antifungal activity against Penicillium ochrochloron ATCC 9112 after 72 hrs by microdilution technique; format: functional; details: ATCC 9112, 72 h; how it was run: as §3
Penicillium ochrochloron [28] = assay: Fungicidal activity against Penicillium ochrochloron ATCC 9112 incubated for 72 hrs followed by sub-culturing on broth malt medium and measured after 72 hrs; format: functional; details: ATCC 9112, 72 h; how it was run: as §4
[29] = Antifungal activity against Penicillium funiculosum ATCC 36839 after 72 hrs by microdilution technique; format: functional; details: Talaromyces pinophilus, ATCC 36839, 72 h; how it was run: as §3
[30] = Fungicidal activity against Penicillium funiculosum ATCC 36839 incubated for 72 hrs followed by sub-culturing on broth malt medium and measured after 72 hrs; format: functional; details: Talaromyces pinophilus, ATCC 36839, 72 h; how it was run: as §4
Penicillium cyclopium [31] = assay: Antifungal activity against Penicillium verrucosum var. cyclopium food isolate after 72 hrs by microdilution technique; format: functional; how it was run: as §3
Penicillium cyclopium [32] = assay: Fungicidal activity against Penicillium verrucosum var. cyclopium food isolate incubated for 72 hrs followed by sub-culturing on broth malt medium and measured after 72 hrs; format: functional; how it was run: as §4

Structure (SMILES) | MIC (Aspergillus fumigatus [17]) [×10⁻² mM] | MFC (Aspergillus fumigatus [18]) [×10⁻² mM] | MIC (Aspergillus versicolor [19]) [×10⁻² mM] | MFC (Aspergillus versicolor [20]) [×10⁻² mM] | MIC (Aspergillus ochraceus [21]) [×10⁻² mM] | MFC (Aspergillus ochraceus [22]) [×10⁻² mM] | MIC (Aspergillus niger [23]) [×10⁻² mM] | MFC (Aspergillus niger [24]) [×10⁻² mM] | MIC (Trichoderma viride [25]) [×10⁻² mM] | MFC (Trichoderma viride [26]) [×10⁻² mM] | MIC (Penicillium ochrochloron [27]) [×10⁻² mM] | MFC (Penicillium ochrochloron [28]) [×10⁻² mM] | MIC [29] [×10⁻² mM] | MFC [30] [×10⁻² mM] | MIC (Penicillium cyclopium [31]) [×10⁻² mM] | MFC (Penicillium cyclopium [32]) [×10⁻² mM] | other results
CCOc1ccc2c(c1)-c1c(ssc1=S)C(C)(C)N2 | 5.9 | 11.8 | 5.9 | 11.8 | 11.8 | 23.6 | 4.32 | 11.8 | 1.18 | 2.95 | 0.79 | 1.57 | 11.8 | 23.6 | 8.85 | 23.6 | MIC (Bacillus cereus [1]): 29.5 µM (≈ 9.13 µg/mL); MBC (Bacillus cereus [2]): 59 µM (≈ 18.3 µg/mL); MIC (Micrococcus flavus [3]): 29.5 µM (≈ 9.13 µg/mL); MBC (Micrococcus flavus [4]): 59 µM (≈ 18.3 µg/mL); MIC (Staphylococcus aureus [5]): 29.5 µM (≈ 9.13 µg/mL); MBC (Staphylococcus aureus [6]): 59 µM (≈ 18.3 µg/mL); MIC (Listeria monocytogenes [7]): 29.5 µM (≈ 9.13 µg/mL); MBC (Listeria monocytogenes [8]): 59 µM (≈ 18.3 µg/mL); MIC (Enterobacter cloacae [9]): 29.5 µM (≈ 9.13 µg/mL); MBC (Enterobacter cloacae [10]): 59 µM (≈ 18.3 µg/mL); MIC (Pseudomonas aeruginosa [11]): 29.5 µM (≈ 9.13 µg/mL); MBC (Pseudomonas aeruginosa [12]): 59 µM (≈ 18.3 µg/mL); MIC (Salmonella typhimurium [13]): 29.5 µM (≈ 9.13 µg/mL); MBC (Salmonella typhimurium [14]): 59 µM (≈ 18.3 µg/mL); MIC (Escherichia coli [15]): 29.5 µM (≈ 9.13 µg/mL); MBC (Escherichia coli [16]): 59 µM (≈ 18.3 µg/mL)
c1ccc(-c2ccc(C(c3ccccc3)n3ccnc3)cc2)cc1 (stereo not drawn) [BIFONAZOLE] | 48 | 64 | 48 | 64 | 48 | 80 | 48 | 64 | 64 | 80 | 64 | 80 | 48 | 64 | 48 | 64 | 
